Bioassay records (PubChem)
M4 PAM: positive allosteric modulators of human muscarinic M4 receptor. AID 624126. CHO-K1 hM4/Gqi5, Fluo-8 calcium fluorescence, ACh EC20; 0% = ACh EC20, 100% = maximal ACh. activation, % at 3 µM. actives 0.4% (n = 360,000);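 active = activation above its plate's cutoff, the mean activation of sample wells plus 3 SD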
Target sequence (P08173 whole entry, looked up): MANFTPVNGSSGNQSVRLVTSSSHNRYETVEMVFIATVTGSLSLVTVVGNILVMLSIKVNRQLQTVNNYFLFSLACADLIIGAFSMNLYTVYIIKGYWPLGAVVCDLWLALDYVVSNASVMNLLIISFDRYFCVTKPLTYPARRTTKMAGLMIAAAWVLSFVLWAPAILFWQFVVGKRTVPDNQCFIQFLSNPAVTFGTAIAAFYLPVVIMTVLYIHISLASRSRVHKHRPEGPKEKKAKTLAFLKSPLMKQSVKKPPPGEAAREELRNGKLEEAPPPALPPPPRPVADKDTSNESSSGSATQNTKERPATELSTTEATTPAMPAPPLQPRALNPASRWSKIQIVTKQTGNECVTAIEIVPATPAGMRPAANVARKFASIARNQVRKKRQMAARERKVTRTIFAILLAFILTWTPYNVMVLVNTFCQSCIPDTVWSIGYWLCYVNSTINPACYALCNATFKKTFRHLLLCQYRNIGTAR
TAAR1 agonist: agonists of human TAAR1; Q96RJ0; AID 624467; actives 0.99% (n = 360,000); activation, % at 3 µM; CHO RD-HGA16 TAAR1, Fluo-8 calcium fluorescence; vehicle wells 0%, saturating PEA agonist 100%;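 active = activation above the mean activation of all test compounds in the run plus 3 SD, cut at about 38% in these data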
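Test system: RD-HGA16 (CHO) cells co-expressing Gα16 and hTAAR1 / Benchmarks: DMSO vehicle as 0%, PEA at EC100 as 100% / Repeats: no replicates (n 1) / Measure: % activation from peak over basal fluorescence ratio, DMSO-to-PEA scaled / Timing: 17-24 h plating, Fluo-8 75 min 37 °C, 30 min RT / Technique: kinetic Fluo-8 calcium fluorescence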
M4 antag: CHRM4 antagonism in calcium assay. actives 0.73% (n = 360,000). inhibition, % at 3 µM. CHO-hM4 cells, ACh EC80, Fluo-8 calcium fluorescence;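 active = inhibition above its plate's cutoff, the mean inhibition of sample wells plus 3 SD, cut at about 27% in these data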
M4 ag: agonists of human muscarinic M4 receptor (CHRM4). P08173. CHO-K1 hM4/Gqi5, Fluo-8 calcium fluorescence; vehicle 0%, full acetylcholine response 100%. activation, % at 3 µM. actives 0.14% (n = 360,000);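 active = activation above the run mean over all test wells plus 3 SD, cut at about 32% in these data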;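 note: peak over basal fluorescence ratio per well then scaled between controls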
TAAR1 antag: antagonists of human TAAR1 | CHO RD-HGA16 TAAR1, Fluo-8 calcium fluorescence, antagonist | inhibition, % at 3 µM | Q96RJ0 | actives 1.5% (n = 360,000) | AID 624466;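 active = inhibition above a per-plate cutoff, the mean inhibition of test compounds on that plate plus 3 SD, cut at about 49% in these data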
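System: CHO RD-HGA16 cells bearing hTAAR1. Reagent: EC80 β-phenethylamine stimulus. Schedule: seeding 17-24 h prior, 75-min 37 °C, 30-min RT dye loading. Signal: Fluo-8 intracellular calcium dye fluorescence, real-time kinetic reads. Read-out: % inhibition from peak post-agonist over basal fluorescence ratio. Benchmarks: vehicle wells and EC80 agonist wells. Replicates: n of 1.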
Numbers stand for hits; i = inactive; nt = no result shown. The list is not random: actives were taken first. Their share in the collection is about 3%.

SMILES | M4 PAM | TAAR1 agonist | M4 antag | M4 ag | TAAR1 antag
CC(C)(C)OC(=O)NCCCCCc1cn([C@@H](CO)C(=O)NCCCCCCCCCCC(=O)N2CCN(C(=O)OC(C)(C)C)CC2)nn1 | i | i | 68.7 | 33.7 | 86.8
COc1ccc(N(S(=O)(=O)c2ccccc2)S(=O)(=O)c2ccccc2)c(N)c1 | i | i | i | i | 50.6
CN1CCC(OC(c2ccccc2)c2ccc(Cl)cc2)C1 (configuration not stated) | i | i | 57.8 | i | i
O=C(c1cnn2c(C(F)F)cc(C3CC3)nc12)N1CCc2ccccc2C1 | i | i | i | i | i
Cc1ccc(CNC(=O)CSc2nnc(CNC(=O)c3ccccc3)o2)cc1 | 23 | i | i | i | i
Nc1c(C(=O)N2CCOCC2)sc2nc3c(cc12)CCC3 | i | i | 35.3 | i | i
CCc1ccc2oc(=O)cc(CN3CCN(Cc4ccccc4)CC3)c2c1 | i | i | 65.0 | i | i
CCC1Sc2ccccc2N(CC(=O)NCc2ccc3c(c2)OCO3)C1=O (configuration not stated) | i | i | i | i | 50
C[C@@H](C(=O)OCC(=O)c1ccc(F)c(F)c1)N1C(=O)C2CCCCC2C1=O (some centres not stated) | i | i | i | i | i
CC(C)(C)[C@H]1COC(=O)[C@H](NC(=O)OCC2c3ccccc3-c3ccccc32)C/C=C\C[C@@H](CC(=O)N(CCO)Cc2ccccc2)C(=O)N1 | i | i | i | i | 51
O=C(Cc1ccccc1[N+](=O)[O-])N1CCc2ccccc2C1 | i | i | i | i | i
NS(=O)(=O)c1ccc(CCNC(=O)c2ccc(C#CC3(O)CCCCC3)cc2)cc1 | i | i | i | i | 68
C=CCNc1ncnc2c1ncn2[C@H]1CN(Cc2ccc(-c3ccccc3)cc2)C[C@@H](CO)O1 | i | i | i | i | i
Cc1nc2ccc(C(=O)N(C)Cc3ccco3)cn2c1N(C)C(=O)CCc1ccccc1 | i | i | i | i | i
COc1ccc(-c2cc(NC(=O)Cc3c[nH]c4ccccc34)ccc2N(C)c2cccnc2)cc1F | nt | i | nt | nt | i
Nc1[nH]c(C(=O)c2ccc(Cl)cc2)c(-c2ccc(Br)cc2)c1C(=O)NCCc1c[nH]c2ccccc12 | nt | i | nt | nt | i
O=C(Nc1ccn(CCCNCC2CCCO2)c(=O)n1)OCc1ccccc1 (configuration not stated) | i | i | i | i | i
Cc1ccc(C2NC(=O)c3n[nH]c(C(C)C)c32)cc1 (configuration not stated) | nt | i | nt | nt | i
COc1ccc(OC)c(CN2CCN(C(=O)c3ccc(C)c(S(=O)(=O)Nc4ccccc4OC)c3)CC2)c1 | i | i | i | i | i
CCOc1ccc(CCN2C(=S)N([C@@H](CC(C)C)CN3CCCC3CN3C(=S)NC[C@@H]3CC(C)C)C[C@@H]2CC(C)C)cc1 (some centres not stated) | i | i | i | i | i
Nc1ccn([C@@H]2O[C@H](C(=O)N3CCN(C(=O)N4CCCCC4)CC3)[C@@H](O)[C@H]2O)c(=O)n1 | nt | i | nt | nt | i
COc1ccc(C(=O)C2CCCN(Cc3cn(C)nc3-c3ccccc3)C2)cc1F (configuration not stated) | i | i | 39.8 | 82.3 | i
O=C(c1ccco1)N1CCCC(c2nc(-c3ccc(S(=O)(=O)NCc4ccccc4)cc3)no2)C1 (configuration not stated) | i | i | i | i | 59.3
C=CCn1c(N)c(C(=O)Nc2ccccc2OC)sc1=S | i | i | i | i | i
CSc1ccc(CN2CCC(Oc3cccc(C(=O)N4CCCC4)c3)CC2)cc1 | i | i | 55 | i | i
SMILES | M4 PAM | TAAR1 agonist | M4 antag | M4 ag | TAAR1 antag
O=C(Nc1cccc(-c2csc(Nc3cccc(C(F)(F)F)c3)n2)c1)c1ccccc1 | i | i | i | i | i
CC(C)CC(c1nnnn1Cc1cccs1)N1CCN(c2nc3ccccc3s2)CC1 (configuration not stated) | i | i | i | i | i
OCCCNc1cc(-c2ccnc(Nc3cccc(Cl)c3)n2)ccn1 | i | i | i | i | 80
CCOC(=O)c1ccc(N2CCN(C(=O)c3ccccc3)CC2)c(NC(=O)c2ccco2)c1 | i | i | i | i | i
COc1ccc(/C=N/NC(=O)c2ccccc2OC)cc1COc1ccccc1[N+](=O)[O-] | i | i | i | i | 51
COC(=O)[C@@]12C[C@@H](CC(=O)N3CCN(C(=O)c4ccco4)CC3)C(=O)N(Cc3ccccc3)C1=CCC(C)(C)C2 | i | i | i | i | i
COc1cc(CC(=O)N2c3ccccc3N=C(c3ccccc3)C2C(=O)NCc2ccccc2)cc(OC)c1 (configuration not stated) | i | i | i | i | i
O=C(Nc1ccccc1)N(Cc1ccccc1)C1=NCCS1 | i | 40 | i | i | i
CC(C)(C)c1ccc(OCCn2nc(C(=O)O)c3ccccc3c2=O)cc1 | i | i | i | i | 49.3
CCOC(=O)C1(C)CCCN1C(=O)c1snnc1C (configuration not stated) | i | i | i | i | i
COc1cccc(/C=C2\SC(=S)N(CCC(=O)N3CCCCC3CCO)C2=O)c1 (configuration not stated) | i | i | i | i | i
CCCn1c(SCC(=O)Nc2cccc(F)c2)nc(O)cc1=O | i | i | 27 | 41 | i
O=C(NCc1ccco1)c1ccc2ccccc2n1 | i | i | i | i | i
Cc1ccccc1Nc1cc(C)c2c(O)cccc2n1 | i | i | i | i | i
COc1ccc(S(=O)(=O)N(C)C[C@H]2Oc3c(NC(=O)Nc4ccccc4)cccc3C(=O)N([C@H](C)CO)C[C@@H]2C)cc1 | i | i | i | i | 57.5
COC(=O)c1sc(-c2ccccc2)cc1NC(=O)c1ccc(OC)cc1 | 24 | i | i | i | i
CNC(=O)c1ccc(NC(=O)CC2SC(N3CCCC3)=NC2=O)cc1 (configuration not stated) | 22 | i | i | i | i
O=c1c2ccccc2sn1-c1cccc(Cl)c1 | i | 38.5 | i | i | i
C[C@@H]1ON(C)[C@H]2C[C@H]3c4cc(-c5cc6ccccc6o5)ccc4CCN3C[C@@H]12 | nt | i | nt | nt | i
C[C@@H]1CN(c2ccc(N3CCNC[C@H]3C)cc2C#N)C[C@H](C)O1 | nt | i | nt | nt | i
Cc1c(NC(=S)NC(=O)c2sc3ccccc3c2Cl)cccc1C(=O)O | i | i | i | i | i
CS(=O)CSc1nc2c(cc1C#N)CCCC2 (configuration not stated) | i | i | 58 | i | i
CCOC(=O)c1ccc(NC(=O)c2ccc(C)c(S(=O)(=O)N3CCOCC3)c2)cc1 | i | i | 38.7 | i | 80.4
CCCCNC(=O)C[C@H]1C[C@@]2(C(=O)OC)C(=C[C@H](C(C)C)O[C@@H]2C2CC2)N(Cc2ccccc2)C1=O | nt | i | nt | nt | i
CCc1nc2ccc(C(=O)Nc3cccc(NS(C)(=O)=O)c3)cn2c1N(CC)CCOC | i | i | i | i | i
Cc1ccc([C@@H]2C[C@H]3[C@@H](CN2S(=O)(=O)c2ccc(Cl)cc2)C(=O)C[C@@H](c2ccccc2)N3S(=O)(=O)c2ccc(C)cc2)cc1 | i | i | i | i | i
Cn1c(=O)c(C(=O)NCC2CCCO2)c(O)c2ccccc21 (configuration not stated) | i | i | 33 | i | i
